Structures are written as SMILES.

Data set [1] is described as follows: Selectivity index, ratio of IC50 for horse serum butyrylcholinesterase to IC50 for electric eel acetylcholinesterase.
Data set [2] can be described thus: Antioxidant activity assessed as ABTS cation radical scavenging activity measured after 6 mins.
The target of another data set is Cholinesterase (Equus caballus, UniProt P81908). Briefly: Inhibition of horse serum butyrylcholinesterase using butyrylthiocholine iodide as substrate preincubated for 15 mins followed by substrate addition by Ellman's method. Put shortly: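 Enzyme in 100 mM phosphate buffer pH 8.0 with sample (n-propanol as solvent and control) preincubated 15 min at 25°C. Reaction started with butyrylthiocholine iodide (0.79 mM solution) plus DTNB. Thiolate-DTNB yellow product followed at 412 nm. IC50 taken from inhibition (%) curves at five concentrations: 12.5, 25, 50, 100 and 200 µM.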
Sequence of Cholinesterase (P81908 whole entry): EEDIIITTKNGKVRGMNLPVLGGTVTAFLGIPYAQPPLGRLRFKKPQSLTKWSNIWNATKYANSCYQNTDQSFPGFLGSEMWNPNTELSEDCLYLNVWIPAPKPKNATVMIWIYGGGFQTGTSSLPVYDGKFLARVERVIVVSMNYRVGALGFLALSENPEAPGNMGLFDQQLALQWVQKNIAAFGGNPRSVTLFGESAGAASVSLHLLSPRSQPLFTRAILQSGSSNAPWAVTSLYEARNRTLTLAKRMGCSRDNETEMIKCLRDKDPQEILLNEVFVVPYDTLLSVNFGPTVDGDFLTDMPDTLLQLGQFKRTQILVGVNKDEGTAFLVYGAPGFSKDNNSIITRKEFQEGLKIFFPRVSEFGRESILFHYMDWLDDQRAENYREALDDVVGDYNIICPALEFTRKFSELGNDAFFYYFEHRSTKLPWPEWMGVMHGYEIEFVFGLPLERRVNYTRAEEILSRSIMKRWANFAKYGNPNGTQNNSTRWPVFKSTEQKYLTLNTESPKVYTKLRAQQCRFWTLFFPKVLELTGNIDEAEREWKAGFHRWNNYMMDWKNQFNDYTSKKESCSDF

Another data set addresses Acetylcholinesterase (Electrophorus electricus, UniProt O42275). The experiment in a line: Inhibition of electric eel acetylcholinesterase using acetylthiocholine iodide as substrate preincubated for 15 mins followed by substrate addition by Ellman's method.
A short description of data set [3]: Antioxidant activity assessed as cupric reducing antioxidant capacity measured after 1 hr. It is filed as physicochemical.

Sequence of Acetylcholinesterase (O42275 whole entry): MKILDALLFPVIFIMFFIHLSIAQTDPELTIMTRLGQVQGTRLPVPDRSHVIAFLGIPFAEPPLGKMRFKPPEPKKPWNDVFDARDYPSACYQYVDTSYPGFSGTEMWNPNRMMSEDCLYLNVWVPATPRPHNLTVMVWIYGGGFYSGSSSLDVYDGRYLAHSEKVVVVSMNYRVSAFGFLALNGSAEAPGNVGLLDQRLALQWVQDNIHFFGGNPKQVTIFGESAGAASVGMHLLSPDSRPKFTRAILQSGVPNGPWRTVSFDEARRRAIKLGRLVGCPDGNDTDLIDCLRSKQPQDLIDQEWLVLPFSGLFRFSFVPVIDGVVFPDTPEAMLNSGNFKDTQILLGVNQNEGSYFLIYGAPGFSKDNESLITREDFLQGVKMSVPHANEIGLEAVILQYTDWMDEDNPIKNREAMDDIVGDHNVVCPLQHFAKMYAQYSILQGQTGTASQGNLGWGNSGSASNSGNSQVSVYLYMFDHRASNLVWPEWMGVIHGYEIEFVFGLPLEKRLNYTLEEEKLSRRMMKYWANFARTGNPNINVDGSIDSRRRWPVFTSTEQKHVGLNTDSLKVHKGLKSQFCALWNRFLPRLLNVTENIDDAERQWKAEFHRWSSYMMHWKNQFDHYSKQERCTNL

As to `O=C(Nc1ccc(Br)cc1)Nc1nc(-c2cc3ccccc3o2)cs1`, the Ratio IC50 in data set [1] worked out at 1.68. Moreover, the results for the IC50 (in data set [2] (ABTS cation radical); against Cholinesterase; against Acetylcholinesterase) were above 200 µM, 55.2 µM and 32.8 µM, respectively. Further, in data set [3], the A0.5 is above 200 µM.
As to `O=C(Nc1ccc(F)cc1)Nc1nc(-c2cc3cc(Br)ccc3o2)cs1`, the Ratio IC50 in data set [1] amounted to 1.81. For the same compound, the half-maximal inhibitory concentration (IC50) in data set [2] (ABTS cation radical) was above 200 µM; against Cholinesterase, 64.3 µM; against Acetylcholinesterase, 35.6 µM. Moreover, in data set [3], the A0.5 came to 146.78 µM.
For `O=C(Nc1nc(-c2cc3ccccc3o2)cs1)Nc1ccccc1F` the same measures were 1.35, 2.63 µM, 41.7 µM, 30.9 µM and 102.43 µM.
For `O=C(Nc1ccc(F)cc1)Nc1nc(-c2cc3ccccc3o2)cs1` the same measures were 0.14, 1.13 µM, 7.45 µM, 55 µM and 110.31 µM.
For `O=C(Nc1cccc(F)c1)Nc1nc(-c2cc3cc(Br)ccc3o2)cs1`, in that order: 1.37, above 200 µM, 40.2 µM, 29.4 µM and above 200 µM.
`O=C(Nc1cccc([N+](=O)[O-])c1)Nc1nc(-c2cc3ccccc3o2)cs1`: the Ratio IC50 in data set [1] stood at 0.65. For the same compound, the half-inhibitory concentration (IC50) is 1.26 µM in data set [2], 26.8 µM on Cholinesterase and 41.2 µM on Acetylcholinesterase. For the same compound, the A0.5 in data set [3] was above 200 µM.
For `O=C(Nc1ccccc1)Nc1nc(-c2cc3ccccc3o2)cs1`, the Ratio IC50 in data set [1] came to 0.86. Besides, the concentration for half-maximal inhibition (IC50) in data set [2] (ABTS cation radical) is 28.2 µM; against Cholinesterase, 21.3 µM; against Acetylcholinesterase it was 24.7 µM. Also, the A0.5 in data set [3] amounted to 132 µM.
For `COc1cccc(NC(=O)Nc2nc(-c3cc4cc(Br)ccc4o3)cs2)c1`, in that order: 0.47, above 200 µM, 13.9 µM, 29.4 µM and above 200 µM.
As to `COc1ccc(NC(=O)Nc2nc(-c3cc4ccccc4o3)cs2)cc1`, in data set [1], the Ratio IC50 came to 1.42. In addition, the half-inhibitory concentration (IC50) stood at 17.4 µM in data set [2] (ABTS cation radical), 74.3 µM on Cholinesterase and 52.5 µM against Acetylcholinesterase. Besides, in data set [3], the A0.5 stood at 146.34 µM.
For `O=C(Nc1nc(-c2cc3cc(Br)ccc3o2)cs1)Nc1ccccc1F`, in that order: 2.4, above 200 µM, 9.25 µM, 3.85 µM and above 200 µM.
For `O=C(Nc1ccc(F)cc1)Nc1nc(-c2cc3cc([N+](=O)[O-])ccc3o2)cs1` the same measures were 1.16, 123 µM, 47.6 µM, 41.1 µM and above 200 µM.
For `COc1ccc(NC(=O)Nc2nc(-c3cc4cc(Br)ccc4o3)cs2)cc1` the same measures were 0.95, above 200 µM, 31 µM, 32.8 µM and above 200 µM.
On to `Cc1ccc(NC(=O)Nc2nc(-c3cc4ccccc4o3)cs2)cc1`, for which the Ratio IC50 in data set [1] amounted to 5.41. Also, the IC50 in data set [2] (ABTS cation radical) was determined as 0.5 µM; on Cholinesterase, 56.3 µM; at Acetylcholinesterase, 10.4 µM. The A0.5 in data set [3] amounted to 192.91 µM.
For `O=C(Nc1cccc(Cl)c1)Nc1nc(-c2cc3ccccc3o2)cs1`, in that order: 2.22, 14.1 µM, 21.5 µM, 9.67 µM and above 200 µM.
For `O=C(Nc1nc(-c2cc3cc(Br)ccc3o2)cs1)Nc1ccccc1[N+](=O)[O-]`, in that order: 0.58, 166 µM, 5.12 µM, 8.82 µM and 122.22 µM.
For `O=C(Nc1cccc(Cl)c1)Nc1nc(-c2cc3cc(Br)ccc3o2)cs1`, in that order: 3.32, above 200 µM, 26.3 µM, 7.93 µM and above 200 µM.
For the compound `O=C(Nc1ccc(I)cc1)Nc1nc(-c2cc3ccccc3o2)cs1`, in data set [1], the Ratio IC50 was 1.93. Moreover, the half-maximal inhibitory concentration (IC50) was 62 µM in data set [2] (ABTS cation radical), 41.3 µM against Cholinesterase and 21.4 µM against Acetylcholinesterase. In addition, in data set [3], the A0.5 is 133 µM.
For `O=C(Nc1nc(-c2cc3ccccc3o2)cs1)Nc1ccccc1[N+](=O)[O-]` the same measures were 1.91, 20.3 µM, 79.9 µM, 41.9 µM and 100.33 µM.
For `O=C(Nc1ccc(Cl)c(Cl)c1)Nc1nc(-c2cc3ccccc3o2)cs1`, in that order: 1.45, above 200 µM, 75.6 µM, 52 µM and above 200 µM.
For `O=C(Nc1ccc([N+](=O)[O-])cc1)Nc1nc(-c2cc3cc(Br)ccc3o2)cs1`, in that order: 0.65, above 200 µM, 3.12 µM, 4.78 µM and 120.74 µM.
As for `O=C(Nc1ccc(Br)cc1)Nc1nc(-c2cc3cc([N+](=O)[O-])ccc3o2)cs1`, the Ratio IC50 in data set [1] came to 1.22. Besides, the values for the 50% inhibitory concentration (IC50) (in data set [2] (ABTS cation radical); against Cholinesterase; on Acetylcholinesterase) were 194 µM, 34.5 µM and 28.2 µM, respectively. In addition, the A0.5 in data set [3] was above 200 µM.
In the case of `COc1ccc(NC(=O)Nc2nc(-c3cc4cc([N+](=O)[O-])ccc4o3)cs2)cc1`, the Ratio IC50 in data set [1] worked out at 1.44. Also, the concentration for half-maximal inhibition (IC50) turned out to be 121 µM in data set [2] (ABTS cation radical), 49.2 µM at Cholinesterase and 34.1 µM against Acetylcholinesterase. The A0.5 in data set [3] was above 200 µM.
For the compound `O=c1c(O)c(-c2ccc(O)c(O)c2)oc2cc(O)cc(O)c12` [QUERCETIN], the IC50 in data set [2] (ABTS cation radical) worked out at 1.18 µM. Moreover, in data set [3], the A0.5 was 1.45 µM.
Turning to `O=C(Nc1ccc(Cl)cc1)Nc1nc(-c2cc3cc([N+](=O)[O-])ccc3o2)cs1`, in data set [1], the Ratio IC50 worked out at 0.87. The results for the IC50 (in data set [2] (ABTS cation radical); against Cholinesterase; against Acetylcholinesterase) were 117 µM, 26.6 µM and 30.6 µM, respectively. The A0.5 in data set [3] was above 200 µM.
For `Cc1ccc(NC(=O)Nc2nc(-c3cc4cc(Br)ccc4o3)cs2)cc1` the same measures were 0.17, above 200 µM, 5.65 µM, 32.5 µM and above 200 µM.
For `O=C(Nc1ccc(Br)cc1)Nc1nc(-c2cc3cc(Br)ccc3o2)cs1` the same measures were 3, above 200 µM, 35.8 µM, 11.9 µM and above 200 µM.
For `O=C(Nc1ccc(Cl)cc1)Nc1nc(-c2cc3cc(Br)ccc3o2)cs1` the same measures were 1.66, above 200 µM, 36.9 µM, 22.2 µM and above 200 µM.
For `O=C(Nc1ccccc1)Nc1nc(-c2cc3cc([N+](=O)[O-])ccc3o2)cs1`, in data set [1], the Ratio IC50 is 0.51. For the same compound, the IC50 was 183 µM in data set [2] (ABTS cation radical), 2.26 µM against Cholinesterase and 4.42 µM at Acetylcholinesterase. Moreover, the A0.5 in data set [3] was above 200 µM.
On to `O=C(Nc1cccc(F)c1)Nc1nc(-c2cc3ccccc3o2)cs1`, for which, in data set [1], the Ratio IC50 stood at 0.37. For the same compound, the results for the IC50 (in data set [2] (ABTS cation radical); against Cholinesterase; at Acetylcholinesterase) were 4.52 µM, 18 µM and 49 µM, respectively. The A0.5 in data set [3] is 126.52 µM.
For `O=C(Nc1ccccc1)Nc1nc(-c2cc3cc(Br)ccc3o2)cs1` the same measures were 1.5, above 200 µM, 35 µM, 23.3 µM and above 200 µM.
For `O=C(Nc1ccc([N+](=O)[O-])cc1)Nc1nc(-c2cc3cc([N+](=O)[O-])ccc3o2)cs1`, in that order: 1.02, 100 µM, 25.6 µM, 25.2 µM and above 200 µM.
For `COc1ccccc1NC(=O)Nc1nc(-c2cc3ccccc3o2)cs1`, in that order: 1.33, 47.4 µM, 81.3 µM, 61 µM and above 200 µM.
Turning to `O=C(Nc1ccc([N+](=O)[O-])cc1)Nc1nc(-c2cc3ccccc3o2)cs1`, in data set [1], the Ratio IC50 stood at 0.66. Also, the results for the half-inhibitory concentration (IC50) (in data set [2] (ABTS cation radical); against Cholinesterase; against Acetylcholinesterase) were 19.3 µM, 3.44 µM and 5.23 µM, respectively. For the same compound, the A0.5 in data set [3] is above 200 µM.
With `O=C(Nc1cccc([N+](=O)[O-])c1)Nc1nc(-c2cc3cc(Br)ccc3o2)cs1`, in data set [1], the Ratio IC50 stood at 4.53. The IC50 in data set [2] (ABTS cation radical) was found to be 159 µM; on Cholinesterase, 79 µM; against Acetylcholinesterase, 17.4 µM. Moreover, the A0.5 in data set [3] is above 200 µM.
For `COc1cccc(NC(=O)Nc2nc(-c3cc4ccccc4o3)cs2)c1`, in that order: 1.22, 0.2 µM, 59.6 µM, 48.9 µM and 104.46 µM.
Regarding `O=C(Nc1ccc(Cl)cc1)Nc1nc(-c2cc3ccccc3o2)cs1`, the Ratio IC50 in data set [1] was 0.91. In addition, the half-maximal inhibitory concentration (IC50) came out at 11.2 µM in data set [2] (ABTS cation radical), 38.6 µM against Cholinesterase and 42.6 µM at Acetylcholinesterase. Also, the A0.5 in data set [3] is above 200 µM.
